Active and inactive are the calls of the source.
Tests used:
Escherichia coli [1] = test: Ratio of MIC for Escherichia coli ATCC 25922 after 20 passages to MIC for Escherichia coli ATCC 25922 before 20 passages; type: functional, organism-based
Method in brief: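 The MIC was first measured by broth microdilution. Cells grown at MIC/2 were then carried into a fresh MIC assay after each 24 h, repeated over 20 serial passages. Norfloxacin (S. aureus) and colistin (E. coli) served as control antibiotics. Resistance was defined as a >4-fold rise over the original MIC.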

HeLa [2] = test: Cytotoxicity against human HeLa cells assessed as effect on cell morphology at 2 to 4 times MIC after 24 hrs by electron scanning microscopic method; type: cell-based
Method in brief: (§1)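 HeLa cells in DMEM with 10% FBS (37 °C, 5% CO₂), seeded in 12-well plates and left to adhere overnight. Treated 24 h with compound at 2× and 4× MIC; untreated and 0.1% Triton X-100 controls. Cells washed with PBS and imaged for morphology. For live/dead imaging, stained with 2 µM calcein AM and 4.5 µM PI for 15 min at 37 °C.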

Staphylococcus aureus [3] = test: Antibacterial activity against methicillin-resistant Staphylococcus aureus clinical isolate 1-may after 16 to 20 hrs by broth microdilution method; type: functional
Method in brief: (§2)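 CLSI broth microdilution in Mueller-Hinton broth. A 4-6 h culture was diluted to about 10⁶ CFU/mL and mixed 1:1 with compound dilutions prepared at 256 to 0.5 µg/mL from aqueous stocks. Plates were incubated at 37 °C for 16-20 h and read visually for MIC. Each concentration was run in duplicate, and the experiment was repeated at least twice. Vancomycin and meropenem were comparators.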

Staphylococcus aureus [4] = test: Antibacterial activity against Staphylococcus aureus ATCC 29213 after 16 to 20 hrs by broth microdilution method; type: functional
Method in brief: (§3)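 Broth microdilution per CLSI. Bacteria grown 4-6 h (about 10⁸ CFU/mL), then diluted to about 10⁶ CFU/mL. Medium: Mueller-Hinton broth, except Luria-Bertani broth for E. coli. Compounds in sterile water, twofold series 256-0.5 µg/mL, mixed 1:1 with inoculum, 37 °C for 16-20 h. MIC is the lowest concentration without visible growth. Duplicate wells; experiment repeated at least twice.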

Staphylococcus aureus [5] = test: Induction of inner membrane permeabilization in Staphylococcus aureus ATCC 29213 at 10 to 20 ug/ml measured every 2 mins for 12 mins by propidium iodide staining-based fluorescence assay; type: functional, organism-based
Method in brief: (§4)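 Mid-log cells (~10⁸ CFU/mL) were suspended in PBS (S. aureus) or HEPES/glucose/KCl (E. coli). They were preincubated with propidium iodide for 30 min (S. aureus) or 40 min (E. coli), and baseline fluorescence was read for 8 min. Compound was added to 20 µg/mL final, and fluorescence (ex 535/em 617 nm) was read every 2 min for 12 min.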

Staphylococcus aureus [6] = test: Antibacterial activity against methicillin-resistant Staphylococcus aureus clinical isolate 0906202 after 16 to 20 hrs by broth microdilution method; type: functional; method in brief: as §2
HeLa [7] = test: Cytotoxicity against human HeLa cells at 2 to 4 times MIC after 24 hrs by calcein AM/propidium iodide staining-based fluorescence microscopic method; type: cell-based; method in brief: as §1
Staphylococcus aureus [8] = test: Bactericidal activity against methicillin-resistant Staphylococcus aureus in presence of 50% sheep serum after 20 to 24 hrs; type: functional; conditions: read-out: MBC99.9
Method in brief: (§5)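 MRSA at 10⁵ CFU/mL in 50% MHB plus 50% sheep serum, plasma or defibrinated blood; serum and plasma were obtained by centrifugation at 3,500 rpm for 10 min. Aqueous dilutions prepared at 512-4 µg/mL were added 1:3 to the suspension and incubated for 20-24 h at 37 °C. Well contents (20 µL) were plated on MHA for 20-24 h, and MBC was the concentration giving no colonies.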

Staphylococcus aureus [9] = test: Induction of cytoplasmic membrane depolarization in Staphylococcus aureus ATCC 29213 at 10 to 20 ug/ml measured every 2 mins for 12 mins by DiSC35 dye-based fluorescence assay; type: functional, organism-based
Method in brief: (§6)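 Mid-log cells (~10⁸ CFU/mL) were suspended in PBS (S. aureus) or HEPES/glucose/KCl with EDTA (E. coli). They were preloaded with DiSC3(5) for 30 min (S. aureus) or 40 min (E. coli), and baseline fluorescence was read for 8 min. Compound was added to 20 µg/mL final, and fluorescence (ex 622/em 670 nm) was read every 2 min for 12 min. Water served as control.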

Staphylococcus aureus [10] = test: Ratio of MBC99.9 for methicillin-resistant Staphylococcus aureus in presence of 50% sheep serum to MBC99.9 for methicillin-resistant Staphylococcus aureus ATCC 29213 in presence of 50% sheep plasma; type: functional; method in brief: as §5
Staphylococcus aureus [11] = test: Bactericidal activity against methicillin-resistant Staphylococcus aureus in presence of 50% sheep blood after 20 to 24 hrs; type: functional; conditions: read-out: MBC99.9; method in brief: as §5
Escherichia coli [12] = test: Induction of cytoplasmic membrane depolarization in Escherichia coli ATCC 25922 at 10 to 20 ug/ml measured every 2 mins for 12 mins by DiSC35 dye-based fluorescence assay; type: functional, organism-based; method in brief: as §6
Staphylococcus aureus [13] = test: Antibacterial activity against methicillin-resistant Staphylococcus aureus clinical isolate 0831010 after 16 to 20 hrs by broth microdilution method; type: functional; method in brief: as §2
Staphylococcus aureus [14] = test: Antibacterial activity against methicillin-resistant Staphylococcus aureus clinical isolate 1105183 cono7 after 16 to 20 hrs by broth microdilution method; type: functional; method in brief: as §2
Staphylococcus aureus [15] = test: Antibacterial activity against methicillin-resistant Staphylococcus aureus clinical isolate 1207007 after 16 to 20 hrs by broth microdilution method; type: functional; method in brief: as §2
[16] = Hemolytic activity in sheep RBC after 1 hr; type: ADME, cell-based, Ovis aries, Erythrocyte; conditions: sheep red blood cells (erythrocytes)
Method in brief: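 Sheep red blood cells (150 µL suspension) mixed with 50 µL of compound dilutions (5120-10 µg/mL), 1 h at 37 °C, then centrifuged. Supernatant read at 540 nm. Percent hemolysis calculated relative to RBC-only control (0%) and 0.1% Triton X-100 (100%).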

Staphylococcus aureus [17] = test: Antibacterial activity against methicillin-resistant Staphylococcus aureus clinical isolate 20130911034sau after 16 to 20 hrs by broth microdilution method; type: functional; method in brief: as §2
Escherichia coli [18] = test: Antibacterial activity against Escherichia coli ATCC 25922 after 16 to 20 hrs by broth microdilution method; type: functional; method in brief: as §3
Staphylococcus aureus [19] = test: Antibacterial activity against methicillin-resistant Staphylococcus aureus clinical isolate 1208143 after 16 to 20 hrs by broth microdilution method; type: functional; method in brief: as §2
Escherichia coli [20] = test: Disruption of 72 hrs cultured Escherichia coli ATCC 25922 biofilm assessed as decrease in cell viability in biofilm after 24 hrs by crystal violet staining-based assay; type: functional, organism-based
Staphylococcus aureus [21] = test: Bactericidal activity against Staphylococcus aureus ATCC 29213 at 6 times MIC after 3 hrs by time-kill assay (reference value: 10^6.1 CFU/ml); type: functional
Method in brief: (§7)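 Overnight cultures diluted 1:10,000 in MHB and grown at 37 °C, 225 rpm, for 2 h (early exponential) or 5 h (late exponential). Cells exposed to compound at 6× or 8× MIC in tubes at 37 °C, 225 rpm. At intervals, aliquots were spun, resuspended in PBS, tenfold diluted, plated on MHA overnight at 37 °C and counted as CFU/mL. Biological replicates.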

Enterococcus faecalis = test: Antibacterial activity against Enterococcus faecalis ATCC 29212 after 16 to 20 hrs by broth microdilution method; type: functional; method in brief: as §3
Staphylococcus aureus [22] = test: Antibacterial activity against methicillin-resistant Staphylococcus aureus clinical isolate 1104060 after 16 to 20 hrs by broth microdilution method; type: functional; method in brief: as §2
Escherichia coli [23] = test: Bactericidal activity against Escherichia coli ATCC 25922 at 6 to 8 times MIC after 6 hrs by time-kill assay; type: functional, organism-based; method in brief: as §7
Salmonella enterica = test: Antibacterial activity against Salmonella enterica ATCC 13076 after 16 to 20 hrs by broth microdilution method; type: functional; method in brief: as §3
Escherichia coli [24] = test: Induction of inner membrane permeabilization in Escherichia coli ATCC 25922 at 10 to 20 ug/ml measured every 2 mins for 12 mins by propidium iodide staining-based fluorescence assay; type: functional, organism-based; method in brief: as §4
Staphylococcus aureus [25] = test: Antibacterial activity against methicillin-resistant Staphylococcus aureus clinical isolate 20131012632sau after 16 to 20 hrs by broth microdilution method; type: functional; method in brief: as §2

Molecule: COLISTIN
- Ratio (Escherichia coli [1]): 32

Molecule: CCCCCCCC[N+](C)(C)CC(=O)Nc1ccc(C(=O)/C=C/c2ccccc2)cc1.[Cl-]
- Activity (HeLa [2]): Non-Toxic
- MIC (Staphylococcus aureus [3]): 1 µg/mL
- MIC (Staphylococcus aureus [4]): 1 µg/mL
- Activity (Staphylococcus aureus [5]): Active
- MIC (Staphylococcus aureus [6]): 4 µg/mL
- Activity (HeLa [7]): Toxic
- MBC (Staphylococcus aureus [8]): 32 µg/mL
- Activity (Staphylococcus aureus [9]): Active
- Ratio (Staphylococcus aureus [10]): 2
- MBC (Staphylococcus aureus [11]): 128 µg/mL
- Activity (Escherichia coli [12]): Active
- MIC (Staphylococcus aureus [13]): 1 µg/mL
- MIC (Staphylococcus aureus [14]): 1 µg/mL
- MIC (Staphylococcus aureus [15]): 0.5 µg/mL
- HC50 at 1 h [16]: 228 µg/mL
- MIC (Staphylococcus aureus [17]): 0.5 µg/mL
- MIC (Escherichia coli [18]): 2 µg/mL
- MIC (Staphylococcus aureus [19]): 2 µg/mL
- Activity (Escherichia coli [20]): Active
- Activity (Staphylococcus aureus [21]): 1 CFU/ml
- MIC (Enterococcus faecalis): 1 µg/mL
- MIC (Staphylococcus aureus [22]): 8 µg/mL
- Activity (Escherichia coli [23]): Active
- MIC (Salmonella enterica): 4 µg/mL
- Activity (Escherichia coli [24]): Active
- MIC (Staphylococcus aureus [25]): 4 µg/mL

— ChEMBL document CHEMBL4138242, “Synthesis and antibacterial evaluation of novel cationic chalcone derivatives possessing broad spectrum antibacterial activity” (Eur J Med Chem, 2018)
